{"source": "ChEMBL document CHEMBL2016445", "about": "“Discovery of a novel class of potent and orally bioavailable sphingosine 1-phosphate receptor 1 antagonists” (J Med Chem, 2012)", "key": {"[1]": {"molecular_target": "T1, Sphingosine 1-phosphate receptor 1 (Homo sapiens, UniProt P21453)", "T1 sequence (P21453 whole entry)": "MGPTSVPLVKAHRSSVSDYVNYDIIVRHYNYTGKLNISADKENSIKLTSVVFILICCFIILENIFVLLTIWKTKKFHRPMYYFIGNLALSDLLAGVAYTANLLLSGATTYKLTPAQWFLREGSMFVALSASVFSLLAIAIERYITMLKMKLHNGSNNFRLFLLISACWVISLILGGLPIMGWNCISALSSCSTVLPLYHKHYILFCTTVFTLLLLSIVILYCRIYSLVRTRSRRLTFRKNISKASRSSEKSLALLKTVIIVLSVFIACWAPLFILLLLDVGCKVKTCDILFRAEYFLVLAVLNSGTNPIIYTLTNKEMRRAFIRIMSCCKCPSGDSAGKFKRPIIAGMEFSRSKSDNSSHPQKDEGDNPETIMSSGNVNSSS", "experiment": "Antagonist activity at S1P1 receptor expressed in HEK293 cells assessed as inhibition of S1P-induced cAMP response after 90 mins by spectrophotometry", "type": "functional, cell-based"}, "[2]": {"experiment": "Drug uptake in nu/nu homozygous mouse plasma at 100 mg/kg, po as a suspension in 10% NMP/corn oil after 4 hrs by HPLC/MS/MS analysis", "type": "ADME, organism-based", "design": "dose 100 mg/kg, route oral", "how_it_was_run": "(§1)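 Female Nu/Nu mice (~8 wk, 20-22 g) given a single 100 mpk oral dose at 10 mL/kg. Vehicles: 10% EtOH/45% or 40% PEG400/water + 1 molar equiv HCl, 10% EtOH/40% PEG400/20% Captisol + HCl, or 10% NMP/90% corn oil. Heparinized blood collected 1 and 4 h post-dose; plasma analysed by HPLC/MS/MS.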"}, "[3]": {"experiment": "Drug uptake in nu/nu homozygous mouse plasma at 100 mg/kg, po as a suspension in 10% NMP/corn oil after 24 hrs by HPLC/MS/MS analysis", "type": "ADME, organism-based", "design": "dose 100 mg/kg, route oral"}, "Cytochrome P450 2C9": {"molecular_target": "Cytochrome P450 2C9 (Homo sapiens, UniProt P11712)", "sequence (P11712 whole entry)": "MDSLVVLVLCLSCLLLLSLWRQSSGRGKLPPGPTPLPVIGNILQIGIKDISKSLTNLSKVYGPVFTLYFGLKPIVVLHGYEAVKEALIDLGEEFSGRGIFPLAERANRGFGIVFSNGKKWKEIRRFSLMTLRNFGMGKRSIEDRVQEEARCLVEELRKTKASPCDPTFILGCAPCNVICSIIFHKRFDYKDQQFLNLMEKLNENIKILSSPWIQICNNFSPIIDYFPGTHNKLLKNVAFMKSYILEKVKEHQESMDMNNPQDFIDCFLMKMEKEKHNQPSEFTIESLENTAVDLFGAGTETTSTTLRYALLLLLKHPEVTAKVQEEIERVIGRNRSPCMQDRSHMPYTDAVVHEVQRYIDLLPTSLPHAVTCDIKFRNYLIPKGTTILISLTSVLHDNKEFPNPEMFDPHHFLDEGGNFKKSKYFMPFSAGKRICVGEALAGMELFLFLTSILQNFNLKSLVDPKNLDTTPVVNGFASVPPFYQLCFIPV", "experiment": "Inhibition of human CYP2C9 using tolbutamide as substrate by LC/MS/MS analysis", "type": "ADME", "how_it_was_run": "(§2)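 Pooled human liver microsomes in 100 mM potassium phosphate, pH 7.4, at 37 °C with 1000 µM NADPH for 15 min. Microsomes 0.15 mg/mL for CYP2C9 and CYP2D6, 0.25 mg/mL for CYP3A4. Inhibitor tested at six concentrations (0.2–50 µM). Reactions quenched with acetonitrile; metabolite measured by LC/MS/MS; IC50 from 4-parameter sigmoidal fit.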"}, "Cytochrome P450 2D6": {"molecular_target": "Cytochrome P450 2D6 (Homo sapiens, UniProt P10635)", "sequence (P10635 whole entry)": "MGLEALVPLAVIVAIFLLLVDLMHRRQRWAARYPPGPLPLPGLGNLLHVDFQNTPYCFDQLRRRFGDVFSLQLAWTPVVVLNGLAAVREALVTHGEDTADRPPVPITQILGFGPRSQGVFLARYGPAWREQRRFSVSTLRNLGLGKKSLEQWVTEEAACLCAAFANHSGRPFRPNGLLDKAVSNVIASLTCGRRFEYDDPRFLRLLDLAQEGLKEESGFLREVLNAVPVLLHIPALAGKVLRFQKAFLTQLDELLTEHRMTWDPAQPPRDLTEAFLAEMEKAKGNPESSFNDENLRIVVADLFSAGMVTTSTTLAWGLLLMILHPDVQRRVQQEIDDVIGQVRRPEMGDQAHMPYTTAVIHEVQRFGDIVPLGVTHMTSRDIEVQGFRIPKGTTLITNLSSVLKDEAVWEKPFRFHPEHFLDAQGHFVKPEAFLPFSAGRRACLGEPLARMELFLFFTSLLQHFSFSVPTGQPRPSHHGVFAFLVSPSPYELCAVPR", "experiment": "Inhibition of human CYP2D6 using bufuralol as substrate by LC/MS/MS analysis", "type": "ADME", "how_it_was_run": "as §2"}, "Cytochrome P450 3A4": {"molecular_target": "Cytochrome P450 3A4 (Homo sapiens, UniProt P08684)", "sequence (P08684 whole entry)": "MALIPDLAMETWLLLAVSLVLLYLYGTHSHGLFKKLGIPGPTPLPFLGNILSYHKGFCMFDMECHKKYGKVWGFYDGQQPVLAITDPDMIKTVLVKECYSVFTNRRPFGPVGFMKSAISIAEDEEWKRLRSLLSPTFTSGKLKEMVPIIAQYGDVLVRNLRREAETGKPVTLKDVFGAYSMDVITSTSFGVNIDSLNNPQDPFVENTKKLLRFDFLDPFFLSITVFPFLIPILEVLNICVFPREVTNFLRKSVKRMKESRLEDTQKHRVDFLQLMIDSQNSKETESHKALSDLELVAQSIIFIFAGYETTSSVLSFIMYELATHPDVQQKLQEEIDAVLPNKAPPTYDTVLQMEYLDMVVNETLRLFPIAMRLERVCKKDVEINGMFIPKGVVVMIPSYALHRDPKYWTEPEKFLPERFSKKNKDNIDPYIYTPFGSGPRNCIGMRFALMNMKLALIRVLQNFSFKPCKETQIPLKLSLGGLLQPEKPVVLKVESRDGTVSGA", "experiment": "Inhibition of human CYP3A4 using testosterone as substrate by LC/MS/MS analysis", "type": "ADME", "how_it_was_run": "as §2"}, "[4]": {"molecular_target": "T1, Sphingosine 1-phosphate receptor 1", "experiment": "Antagonist activity at S1P1 receptor expressed in HEK293 cells assessed as inhibition of S1P-induced tango beta-arrestin recruitment preincubated for 30 mins prior S1P addition measured after 16 to 18 hrs by luciferase reporter gene assay", "type": "functional, cell-based"}, "[5]": {"molecular_target": "Sphingosine 1-phosphate receptor 2 (Homo sapiens, UniProt O95136)", "sequence (O95136 whole entry)": "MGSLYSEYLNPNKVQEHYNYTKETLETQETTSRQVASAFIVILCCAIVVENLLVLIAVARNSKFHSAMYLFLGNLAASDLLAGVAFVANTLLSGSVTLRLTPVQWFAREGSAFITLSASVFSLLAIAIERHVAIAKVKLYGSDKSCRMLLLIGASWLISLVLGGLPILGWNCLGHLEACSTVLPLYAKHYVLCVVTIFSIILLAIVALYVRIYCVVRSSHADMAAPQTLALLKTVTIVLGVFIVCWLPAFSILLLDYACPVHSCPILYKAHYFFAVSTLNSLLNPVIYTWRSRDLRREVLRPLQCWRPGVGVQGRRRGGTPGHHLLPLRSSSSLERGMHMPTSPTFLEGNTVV", "experiment": "Antagonist activity at S1P2 receptor expressed in HEK293 cells assessed as inhibition of S1P-induced tango beta-arrestin recruitment preincubated for 30 mins prior S1P addition measured after 16 to 18 hrs by luciferase reporter gene assay", "type": "functional, cell-based"}, "[6]": {"molecular_target": "Sphingosine 1-phosphate receptor 3 (Homo sapiens, UniProt Q99500)", "sequence (Q99500 whole entry)": "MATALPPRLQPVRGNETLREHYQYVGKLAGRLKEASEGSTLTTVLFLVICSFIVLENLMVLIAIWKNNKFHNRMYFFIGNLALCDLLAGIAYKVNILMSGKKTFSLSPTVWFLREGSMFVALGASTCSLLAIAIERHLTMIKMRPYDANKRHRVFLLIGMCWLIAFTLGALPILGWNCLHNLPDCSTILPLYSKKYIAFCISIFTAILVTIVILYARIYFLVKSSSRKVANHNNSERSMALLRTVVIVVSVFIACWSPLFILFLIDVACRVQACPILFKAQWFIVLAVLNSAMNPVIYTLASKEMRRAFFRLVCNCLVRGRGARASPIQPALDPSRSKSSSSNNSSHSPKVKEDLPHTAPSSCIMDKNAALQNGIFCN", "experiment": "Antagonist activity at S1P3 receptor expressed in HEK293 cells assessed as inhibition of S1P-induced tango beta-arrestin recruitment preincubated for 30 mins prior S1P addition measured after 16 to 18 hrs by luciferase reporter gene assay", "type": "functional, cell-based"}, "[7]": {"experiment": "Drug uptake in nu/nu homozygous mouse plasma at 100 mg/kg, po after 1 hr by HPLC/MS/MS analysis", "type": "ADME, organism-based", "design": "dose 100 mg/kg, route oral", "how_it_was_run": "as §1"}, "[8]": {"experiment": "Drug uptake in nu/nu homozygous mouse plasma at 100 mg/kg, po after 4 hrs by HPLC/MS/MS analysis", "type": "ADME, organism-based", "design": "dose 100 mg/kg, route oral", "how_it_was_run": "as §1"}, "[9]": {"experiment": "Metabolic stability of the compound in mouse liver microsomes assessed as compound oxidation measuring disappearance of compound at 15 uM after 30 mins by LC/MS/MS analysis", "type": "ADME, Microsome", "settings": "read-out: Drug degradation", "how_it_was_run": "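Incubated in duplicate for 30 min at 37 °C: 15 µM compound, 0.15% DMSO, 0.5 mg/mL mouse liver microsomes, 1 mM NADPH, 100 mM potassium phosphate pH 7.4. Stopped with acetonitrile containing 0.1% formic acid. Parent remaining measured by LC/MS/MS; disappearance calculated relative to no-NADPH controls.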"}, "[10]": {"experiment": "Drug uptake in nu/nu homozygous mouse plasma at 100 mg/kg, po as a suspension in 10% NMP/corn oil after 1 hr by HPLC/MS/MS analysis", "type": "ADME, organism-based", "design": "dose 100 mg/kg, route oral", "how_it_was_run": "as §1"}, "[11]": {"experiment": "Drug uptake in nu/nu homozygous mouse plasma at 100 mg/kg, po as a solution in 10% EtOH/40% PEG400/water + 1:1 HCl after 1 hr by HPLC/MS/MS analysis", "type": "ADME, organism-based", "design": "dose 100 mg/kg, route oral", "how_it_was_run": "as §1"}, "[12]": {"experiment": "Drug uptake in nu/nu homozygous mouse plasma at 100 mg/kg, po as a solution in 10% EtOH/40% PEG400/water + 1:1 HCl after 4 hrs by HPLC/MS/MS analysis", "type": "ADME, organism-based", "design": "dose 100 mg/kg, route oral", "how_it_was_run": "as §1"}}, "data": [{"smiles": "CN(CC(=O)N[C@@H](COCc1ccccc1)C(=O)Nc1ccc(Oc2ccccc2)cc1)C(=O)c1ccccc1", "values": [{"measurement": "IC50", "setting": "[1]", "result": 548, "unit": "nM"}]}, {"smiles": "O=C(Nc1ccc(Oc2ccc(F)cc2)cc1)[C@@H]1C[C@@H](c2ccccc2)CN1C(=O)Cc1cnc[nH]1", "values": [{"measurement": "IC50", "setting": "[1]", "result": 158, "unit": "nM"}, {"measurement": "concentration at 4 h", "setting": "[2]", "result": 27.2, "unit": "µM"}, {"measurement": "concentration at 24 h", "setting": "[3]", "result": 5, "unit": "µM"}, {"measurement": "IC50", "setting": "Cytochrome P450 2C9", "result": 213, "unit": "nM"}, {"measurement": "IC50", "setting": "Cytochrome P450 2D6", "result": 663, "unit": "nM"}, {"measurement": "IC50", "setting": "Cytochrome P450 3A4", "result": 301, "unit": "nM"}]}, {"smiles": "O=C(Cc1cnc[nH]1)N[C@@H](Cc1ccccc1)C(=O)Nc1ccc(Oc2ccc(Cl)cc2)cc1", "values": [{"measurement": "IC50", "setting": "[1]", "result": 326, "unit": "nM"}]}, {"smiles": "O=C(NC(COCc1ccccc1)C(=O)Nc1ccc(Oc2ccccc2)cc1)C1CC1", "note": "(racemic)", "values": [{"measurement": "IC50", "setting": "[1]", "result": 297, "unit": "nM"}]}, {"smiles": "CN(CC(=O)NC(COCc1ccccc1)C(=O)Nc1ccc(Oc2ccccc2)cc1)C(=O)c1ccccc1", "note": "(racemic)", "values": [{"measurement": "IC50", "setting": "[1]", "result": 718, "unit": "nM"}, {"measurement": "IC50", "setting": "[4]", "result": 2800, "unit": "nM"}, {"measurement": "IC50", "setting": "[5]", "result": "> 10000", "unit": "nM"}, {"measurement": "IC50", "setting": "[6]", "result": "> 10000", "unit": "nM"}, {"measurement": "concentration at 1 h", "setting": "[7]", "result": "< 0.019", "unit": "µM"}, {"measurement": "concentration at 4 h", "setting": "[8]", "result": "< 0.019", "unit": "µM"}, {"measurement": "metabolised at 0.5 h, 15 µM", "setting": "[9]", "result": 89, "unit": "%"}]}, {"smiles": "O=C(Nc1ccc(Oc2ccc(F)cc2)cc1)[C@@H]1C[C@@H](Cc2ccccc2)CN1C(=O)Cn1cncn1", "values": [{"measurement": "IC50", "setting": "[1]", "result": 6.8, "unit": "nM"}, {"measurement": "IC50", "setting": "[4]", "result": 45, "unit": "nM"}, {"measurement": "IC50", "setting": "[5]", "result": "> 10000", "unit": "nM"}, {"measurement": "IC50", "setting": "[6]", "result": "> 10000", "unit": "nM"}, {"measurement": "concentration at 4 h", "setting": "[2]", "result": 86.4, "unit": "µM"}, {"measurement": "metabolised at 0.5 h, 15 µM", "setting": "[9]", "result": 13, "unit": "%"}, {"measurement": "concentration at 24 h", "setting": "[3]", "result": 8.3, "unit": "µM"}, {"measurement": "IC50", "setting": "Cytochrome P450 2C9", "result": 2290, "unit": "nM"}, {"measurement": "IC50", "setting": "Cytochrome P450 2D6", "result": 392, "unit": "nM"}, {"measurement": "IC50", "setting": "Cytochrome P450 3A4", "result": "> 20000", "unit": "nM"}]}, {"smiles": "O=C(CCCC(=O)c1cccs1)NC(COCc1ccccc1)C(=O)Nc1ccc(Oc2ccccc2)cc1", "note": "(racemic)", "values": [{"measurement": "IC50", "setting": "[1]", "result": 286, "unit": "nM"}]}, {"smiles": "O=C(Nc1ccc(Oc2ccc(F)cc2)cc1)[C@@H]1C[C@@H](Cc2ccccc2)CN1C(=O)Cc1cnc[nH]1", "values": [{"measurement": "IC50", "setting": "[1]", "result": 84.7, "unit": "nM"}, {"measurement": "concentration at 1 h", "setting": "[10]", "result": 26.2, "unit": "µM"}, {"measurement": "concentration at 4 h", "setting": "[2]", "result": 9.8, "unit": "µM"}, {"measurement": "IC50", "setting": "Cytochrome P450 2C9", "result": "< 205", "unit": "nM"}, {"measurement": "IC50", "setting": "Cytochrome P450 2D6", "result": 1180, "unit": "nM"}, {"measurement": "IC50", "setting": "Cytochrome P450 3A4", "result": 7150, "unit": "nM"}]}, {"smiles": "O=C(Cc1cnc[nH]1)N[C@@H](COCc1ccccc1)C(=O)Nc1ccc(-c2ccccc2)cc1", "values": [{"measurement": "IC50", "setting": "[1]", "result": "> 10000", "unit": "nM"}]}, {"smiles": "C[C@H](NC(=O)Cc1cnc[nH]1)C(=O)Nc1ccc(Oc2ccc(Cl)cc2)cc1", "values": [{"measurement": "IC50", "setting": "[1]", "result": 752, "unit": "nM"}]}, {"smiles": "O=C(Cc1cnc[nH]1)N[C@@H](COCc1ccccc1)C(=O)Nc1ccc2oc3ccccc3c2c1", "values": [{"measurement": "IC50", "setting": "[1]", "result": "> 10000", "unit": "nM"}]}, {"smiles": "CN(C(=O)[C@H](COCc1ccccc1)NC(=O)Cc1cnc[nH]1)c1ccc(Oc2ccccc2)cc1", "values": [{"measurement": "IC50", "setting": "[1]", "result": 8280, "unit": "nM"}]}, {"smiles": "O=C(Cc1cnc[nH]1)N[C@@H](COCc1ccccc1)C(=O)Nc1ccc(Oc2ccccc2)cc1", "values": [{"measurement": "IC50", "setting": "[1]", "result": 33, "unit": "nM"}, {"measurement": "concentration at 1 h", "setting": "[11]", "result": 5, "unit": "µM"}, {"measurement": "concentration at 4 h", "setting": "[12]", "result": 3, "unit": "µM"}, {"measurement": "concentration at 1 h", "setting": "[10]", "result": 4.4, "unit": "µM"}, {"measurement": "concentration at 4 h", "setting": "[2]", "result": 0.3, "unit": "µM"}, {"measurement": "metabolised at 0.5 h, 15 µM", "setting": "[9]", "result": 28, "unit": "%"}]}, {"smiles": "O=C(Cc1cnc[nH]1)N[C@@H](COCc1ccccc1)C(=O)Nc1ccc(OC2CCCCC2)cc1", "values": [{"measurement": "IC50", "setting": "[1]", "result": 702, "unit": "nM"}]}, {"smiles": "Cn1cnc(CC(=O)N[C@@H](COCc2ccccc2)C(=O)Nc2ccc(Oc3ccccc3)cc2)c1", "values": [{"measurement": "IC50", "setting": "[1]", "result": 228, "unit": "nM"}]}, {"smiles": "O=C(Cc1cnc[nH]1)N[C@@H](COCc1ccccc1)C(=O)Nc1ccc(Oc2ccccc2)c(Cl)c1", "values": [{"measurement": "IC50", "setting": "[1]", "result": 211, "unit": "nM"}]}, {"smiles": "O=C(Cc1cc(Cl)ccc1Cl)N[C@@H](COCc1ccccc1)C(=O)Nc1ccc(Oc2ccccc2)cc1", "values": [{"measurement": "IC50", "setting": "[1]", "result": "> 10000", "unit": "nM"}]}, {"smiles": "CN(CC(=O)N[C@H](COCc1ccccc1)C(=O)Nc1ccc(Oc2ccccc2)cc1)C(=O)c1ccccc1", "values": [{"measurement": "IC50", "setting": "[1]", "result": "> 10000", "unit": "nM"}]}]}
